Only some compounds are listed: those with a hit (about 2.9% of all), similar ones and a draw of the others.
Wee1 stabilizer: human Wee1 degradation inhibition, primary screen; AID 1321; reporter increase, % at 5 µM; P30291; HeLa Luc-Wee1K328M stability, luciferase luminescence; 100% = proteasome inhibitor MG132 effect; 220,000 compounds, 1.2% hits;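 active = activation above the mean of all tested compounds plus 3 SD, set per screening run, cut at about 8.8% in these data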;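 also: cells exposed to compound for 20 h before luminescence read; 0% = DMSO alone and 100% = MG132 at 30 µM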
Target sequence (P30291 whole entry K328M): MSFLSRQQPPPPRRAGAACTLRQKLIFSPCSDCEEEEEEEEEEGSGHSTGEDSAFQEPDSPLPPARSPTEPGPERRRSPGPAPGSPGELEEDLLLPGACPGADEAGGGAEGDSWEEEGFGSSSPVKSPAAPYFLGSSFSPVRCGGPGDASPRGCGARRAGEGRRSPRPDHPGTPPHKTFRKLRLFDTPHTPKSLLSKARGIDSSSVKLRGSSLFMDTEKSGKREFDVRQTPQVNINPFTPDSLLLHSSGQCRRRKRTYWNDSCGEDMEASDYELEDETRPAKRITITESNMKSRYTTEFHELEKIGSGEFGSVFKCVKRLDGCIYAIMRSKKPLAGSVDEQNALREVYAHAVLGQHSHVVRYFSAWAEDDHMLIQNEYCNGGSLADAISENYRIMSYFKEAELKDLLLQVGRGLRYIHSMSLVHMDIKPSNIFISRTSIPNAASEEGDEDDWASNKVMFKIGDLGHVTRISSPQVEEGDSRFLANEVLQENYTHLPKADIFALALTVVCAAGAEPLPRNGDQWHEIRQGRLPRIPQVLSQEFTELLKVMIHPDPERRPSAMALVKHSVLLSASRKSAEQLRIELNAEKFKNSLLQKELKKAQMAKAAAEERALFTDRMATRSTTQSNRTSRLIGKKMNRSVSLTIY
RanGTP-Imp inh: disruptors of Ran-importin-beta complex formation – biochemical, FRET, CFP-Ran, YFP-importin-beta, homogeneous, primary screen. cell-free CFP-Ran/YFP-importin-beta FRET ratio. inhibition, % (concentration not given with the values). 300,000 compounds, 1.1% hits. AID 2216;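 active = more than half of the replicate wells show a fall in the fluorescence ratio signal beyond about 16%, limit read from the data, passing the limit was not always enough; inconclusive = exactly half of the replicate wells pass the set limit; inactive = fewer than half of replicates pass the limit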;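 also: 0% = DMSO wells and 100% = Ran loaded with GDP instead of GTP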
KLK7 zymogen act: proKLK7 (human) activation, primary screen; 370,000 compounds, 0.9% hits; purified proKLK7, EDANS-DABCYL substrate fluorescence; 100% is mature enzyme control, 0% vehicle; AID 652039; activation, % at 7 µM;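 active = activation above the mean of all tested compounds plus 3 SD, computed per campaign excluding outliers beyond control limits, cut at about 13% in these data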
Runt-CBFb FRET: blocks binding of human RUNX1 Runt domain to CBFb | Cerulean-Runt/Venus-CBFb FRET ratio 530/480, 1 h | AID 1496 | 220,000 compounds, 0.46% hits | inhibition, % at 20 µM | Q01196+Q13951;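 active = inhibition over about 50% at 20 µM in the single-dose screen, limit read from the data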;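 also: 0% = DMSO wells and 100% = excess unlabeled CBFb competitor control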
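Measured by: fluorescence energy transfer, 422 nm excitation, 530/480 nm emission; Assay system: Cerulean-Runt domain; Medium: Tris pH 7.5 buffer with BSA; Measure: loss of energy transfer signal; Controls: 5 µM unlabeled CBFb as full-inhibition high control; Incubation: protein complex preformed 1 h, compound exposure 1 h, room temperature, dark.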
AI-2 QS mod: Vibrio harveyi AI-2 quorum sensing modulation. Vibrio harveyi JMH597 AI-2 luminescence/OD600 ratio, 9 h; active compounds read low; strain lacks LuxN and CqsS sensors; 0 = neutral-control median. activity change, % at 7.5 µM. AID 2094. 300,000 compounds, 0.4% hits; in the data active = activity change below about -75%, passing the limit was not always enough; inconclusive = no clear call, values can overlap the other calls;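 also: luminescence divided by OD600 gain over 9 h not by final OD600 alone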
Runt-SMMHC FRET: inhibitors of human RUNX1 Runt domain binding to CBFb-SMMHC. Q01196+Q13951. Cerulean-Runt/Venus-CBFb-SMMHC FRET ratio 530/480, 1 h. inhibition, % at 20 µM. 220,000 compounds, 0.74% hits. AID 1434;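 active = mean inhibition across duplicate retests at 20 µM reaching about 50%, limit read from the data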;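 also: 0% = DMSO wells and 100% = wells with excess untagged CBFb-SMMHC; inhibitors lower the FRET ratio by blocking Runt binding to CBFb-SMMHC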
KLK7 act conf: proKLK7 activation, confirmation. shares compounds with KLK7 zymogen act. purified proKLK7, EDANS-DABCYL substrate fluorescence; scaled: vehicle 0, mature enzyme 100. activation, % at 7 µM. 3,200 compounds, 68% hits;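 active = activation, as change over the incubation, above the mean of all tested compounds plus 3 SD, cut at about 13% in these data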
EDANS-DABCYL int: optically interferes with EDANS-DABCYL signal, flagging KLK7 hits. shares compounds with KLK7 zymogen act. EDANS-DABCYL substrate fluorescence interference, no enzyme, 4 h; solvent 0%, active enzyme control 100%. activation, % at 7 µM. 3,200 compounds, 80% hits;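 active = activation above the all-compound mean plus 3 SD, ignoring values outside control-based bounds, cut at about 4.8% in these data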;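 also: value is the 4 h activation minus the activation read at time zero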
EDANS interf: counter-screen for kallikrein-7 activators: EDANS-DABCYL interference, dose response; shares compounds with KLK7 zymogen act; EDANS-DABCYL peptide fluorescence interference, no enzyme; EC50, µM; 250 compounds, 20% hits; AID 720493;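 active = compounds that raise the fluorescence signal in this interference counterscreen, with EC50 at or below 10 µM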;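 also: intact quenched peptide substrate alone read at 355 nm excitation and 520 nm emission; signal is fluorescence gain from T0 to T4 after four hours at room temperature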
* = called active by the depositor; i = inactive; ? = inconclusive; . = no result given.

SMILES | Wee1 stabilizer | RanGTP-Imp inh | KLK7 zymogen act | Runt-CBFb FRET | AI-2 QS mod | Runt-SMMHC FRET | KLK7 act conf | EDANS-DABCYL int | others
CCOc1ccc(NC(=O)CCC(=O)OC)cc1 | -1 | -2 | 0 | -2 | 19 | -2 | . | .
COC(=O)C1=C(C)NC(=O)NC1c1ccccc1Cl (configuration not stated) | . | 2 | 0 | . | 26 | . | . | .
CNS(=O)(=O)c1cccc(C(=O)OCc2cc(=O)oc3c(C)c(O)ccc23)c1 | . | 1 | 265* | . | 42 | . | 603* | 607*
N#CC1C(=O)Nc2cccnc21 (configuration not stated) | . | . | 37* | . | . | . | 34* | 33*
Cc1cc(=O)oc2cc(NC(=S)NCc3ccccn3)ccc12 | -1 | 2 | 58* | 6 | 15 | 10 | 38* | 46*
CC[C@]12c3[nH]c4cc(-c5ccco5)ccc4c3CCN1C(=O)[C@@H](CC(=O)NCc1ccco1)C[C@@H]2C(=O)N1CCN(C(=O)c2ccco2)CC1 | . | . | 134* | . | . | . | 95* | 104*
CC1(c2ccccc2)NC(=O)N(NC(=O)COC(=O)c2cc(Br)ccc2O)C1=O (configuration not stated) | . | 2 | 28* | . | ? | . | 34* | 38*
CCOC(=O)CC1C(=O)NCCN1C(=O)c1cc2c(=O)n3cccc(C)c3nc2s1 (configuration not stated) | 2 | -4 | 43* | 9 | 10 | 15 | 25* | 32*
COc1ccc2noc3c2c1C(=O)c1ccccc1-3 | . | -160 | 25* | . | 21 | . | -39 | -31
CCOc1ccc2c(C)cc(=O)oc2c1OCC | -1 | -4 | 8 | . | 5 | -11 | . | .
CCOC(=O)c1sc(NC(=O)c2ccccc2)cc1C | 4 | 6 | 16* | 2 | 15 | 1 | -1 | -1
CCN1CCc2nc(N)sc2C1 | -4 | -1 | 0 | 35 | 12 | 26 | . | .
Cc1oc2cc(OC(=O)c3ccco3)ccc2c(=O)c1-c1nc2ccccc2n1C | 1 | 4 | 16* | 0 | 15 | 3 | 115* | 104*
CCC1=[N+](CC(=O)c2ccc(C)cc2)CCn2cccc21 | -2 | -4 | 2 | -9 | . | -25 | . | .
CC(=O)Nc1cccc(-c2nc3ccccc3s2)c1 | 0 | . | 1 | 0 | 5 | -3 | . | .
Cc1cc(=O)oc2cc(OC(=O)c3ccccc3)ccc12 | -1 | 0 | 117* | 4 | -20 | 3 | 519* | 377*
Cn1nc(C(F)(F)F)c2cc(C(=O)Nc3ccc(F)cc3F)sc21 | -1 | 2 | -10 | -1 | 14 | -5 | . | .
O=C(Oc1cc(=O)oc2ccccc12)c1ccco1 | 0 | -2 | 0 | -1 | 10 | 5 | . | .
O=C(Nc1ccc(S(=O)(=O)N2CCOCC2)cc1)c1ccc(S(=O)(=O)N2CCOCC2)cc1 | . | 3 | 0 | . | 28 | . | . | .
O=C(O)c1ccc(Cl)c(S(=O)(=O)Nc2ccc3cn[nH]c3c2)c1 | -1 | 1 | 0 | 0 | 17 | 0 | . | .
CC(C)Cn1c(/C=C/c2ccccc2)nc2ccccc21 | -1 | ? | 2 | -1 | 5 | 2 | . | .
Oc1[nH]c2ccccc2c1N=Nc1ccc(F)cc1 | -1 | -6 | 97* | -223 | 7 | -151 | 36* | 56*
Cc1nn(-c2ccccn2)c2nc(-c3cccs3)cc(C(=O)N3CCOCC3)c12 | -2 | ? | 23* | 2 | 4 | 2 | 32* | 26* | EDANS interf=>70
CC(C)NS(=O)(=O)c1ccc(NC(=O)Cc2ccsc2)cc1 | . | 3 | 0 | . | 28 | . | . | .
COc1ccc2nc(C(F)(F)C(F)(F)F)c(C#N)c(N)c2c1 | 0 | -4 | 50* | 2 | 18 | 3 | -9 | -13
SMILES | Wee1 stabilizer | RanGTP-Imp inh | KLK7 zymogen act | Runt-CBFb FRET | AI-2 QS mod | Runt-SMMHC FRET | KLK7 act conf | EDANS-DABCYL int | others
CCOC(=O)C1=C(C(=O)OCC)C2N(Cc3ccc(C#N)cc3)c3ccccc3[C@@]23C[C@@H](C(=O)OC)N(S(=O)(=O)c2c(C)noc2C)C3=N1 (some centres not stated) | . | . | 0 | . | . | . | . | .
Cc1cc(=O)c2c(N(C)C)cccc2[nH]1 | . | . | 82* | . | . | . | 57* | 69*
CCCCN1CC(N2CCN(C)CC2)CS1(=O)=O (configuration not stated) | . | . | 0 | . | . | . | . | .
COc1ccc(OC)c(/C=C/C(=O)N(C)CC(=O)Nc2ccc(C)cc2)c1 | 1 | 1 | 27* | -3 | 6 | -5 | 64* | 68*
COc1ccc(C(=O)N(C)[C@H]2C[C@H]3c4[nH]c5ccccc5c4CCN3C[C@H]2[C@H](C)O)cc1 | . | . | -1 | . | . | . | . | .
COc1ccccc1N(C)S(=O)(=O)c1ccc(C(=O)OCC(=O)Nc2cc(C)on2)cc1 | 3 | 4 | 0 | -2 | 7 | 4 | . | .
Cc1cccc(NNC(=O)c2c(F)cccc2Cl)c1 | -1 | 1 | -1 | 2 | 18 | 3 | . | .
C=CCNc1nc(NCc2ccccc2)c(C#N)c2c1CN(C)CC2 | 1 | 109* | 14* | 35 | 6 | 65* | 20* | 15* | EDANS interf=i
COC(=O)c1ccccc1NC(=O)CSc1nc2ccsc2c(=O)n1CCCCC(=O)O | . | . | 0 | . | . | . | . | .
O=C1c2ccccc2/C(=C\c2ccc(O[C@@H]3CCCCO3)cc2)N1c1ccccc1 | . | . | 100* | . | . | . | 4 | 15*
O=C(c1cc2c(ccc3ccccc32)oc1=O)N1CCCC1 | -3 | 0 | 24* | 5 | 1 | 12 | 49* | 53*
O=C(Nc1c(-c2ccccc2)nc2ncccn12)c1ccccc1 | . | . | 13* | . | . | . | 60* | 14* | EDANS interf=i
O=C1CCCN1CC(O)CS(=O)(=O)Cc1ccc(Cl)c(Cl)c1 (configuration not stated) | . | 2 | -1 | . | 14 | . | . | .
CCOC(=S)SCC(=O)N1CCc2cc(OC)c(OC)cc2C1C1C(=O)CC(C)(C)CC1=O (configuration not stated) | -3 | 1 | 26* | 0 | 20 | 1 | 3 | 3

Compound activity: PubChem, several laboratories
